Source: ChEMBL document CHEMBL3120133, “Discovery of a potent boronic acid derived inhibitor of the HCV RNA-dependent RNA polymerase” (J Med Chem, 2014)
Calls of active or inactive are those of the source. The rule behind the calls is not given here.

Tests used:
[1] = Clearance in Sprague-Dawley rat at 1 mg/kg, iv and 5 mg/kg, po; format: ADME, organism-based; conditions: in vivo
[2] = Inhibition of C-terminal 6xHis-tagged Hepatitis C virus genotype 1b BK NS5B Cdelta21 RNA dependent RNA polymerase L47Q/F101Y/[…] mutant after 30 mins in presence of [alpha-33P]; set-up: species or system Hepatitis C virus (isolate BK)
[3] = test system: Hepatitis C virus; assay: Antiviral activity against wild type Hepatitis C virus genotype 1b harboring C316N mutant infected in human HuH7 cells assessed as inhibition of viral replication after 48 hrs by luciferase reporter gene assay; format: functional, organism-based, Hepacivirus hominis; conditions: Huh-7, 48 h
[4] = test system: Hepatitis C virus; assay: Antiviral activity against wild type Hepatitis C virus genotype 1b infected in human HuH7 cells assessed as inhibition of viral replication after 48 hrs by luciferase reporter gene assay; format: functional, organism-based, Hepacivirus hominis; conditions: Huh-7, 48 h
In short: (§1)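 Replicon-based readout (stable and transient replicon formats) in place of virus infection, with compound present for 2 days before EC50 determination.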

[5] = test system: Hepatitis C virus; assay: Antiviral activity against wild type Hepatitis C virus genotype 1a infected in human HuH7 cells assessed as inhibition of viral replication after 48 hrs by luciferase reporter gene assay; format: functional, organism-based, Hepacivirus hominis; conditions: subtype 1a, Huh-7, 48 h; in short: as §1
[6] = Stability of the compound; format: physicochemical
[7] = test system: Huh-7; assay: Cytotoxicity in human HuH7 cells assessed as cell viability after 72 hrs by CellTitre-glo luminescence assay; format: cell-based; conditions: huh-7, 72 h
[8] = test system: Hepatitis C virus; assay: Antiviral activity against wild type Hepatitis C virus genotype 1a harboring C316Y mutant infected in human HuH7 cells assessed as inhibition of viral replication after 48 hrs by luciferase reporter gene assay; format: functional, organism-based, Hepacivirus hominis; conditions: subtype 1a, Huh-7, 48 h
[9] = Bioavailability in Sprague-Dawley rat at 1 mg/kg, iv and 5 mg/kg, po; format: ADME, organism-based; conditions: in vivo
[10] = test system: Hepatitis C virus; assay: Antiviral activity against wild type Hepatitis C virus genotype 1b harboring S365T mutant infected in human HuH7 cells assessed as inhibition of viral replication after 72 hrs by Bright-glo luciferase reporter gene assay; format: functional, organism-based, Hepacivirus hominis; conditions: Huh-7, 72 h
[11] = test system: Hepatitis C virus; assay: Antiviral activity against wild type Hepatitis C virus genotype 1b harboring C316F mutant infected in human HuH7 cells assessed as inhibition of viral replication after 72 hrs by Bright-glo luciferase reporter gene assay; format: functional, organism-based, Hepacivirus hominis; conditions: Huh-7, 72 h
[12] = test system: Hepatitis C virus; assay: Antiviral activity against wild type Hepatitis C virus genotype 1b harboring C316Y mutant infected in human HuH7 cells assessed as inhibition of viral replication after 72 hrs by Bright-glo luciferase reporter gene assay; format: functional, organism-based, Hepacivirus hominis; conditions: Huh-7, 72 h
[13] = test system: RNA-directed RNA polymerase (Hepacivirus hominis), O39930 [C316N]; assay: Binding affinity to Hepatitis C virus genotype 1b NS5B Cdelta21 RNA dependent RNA polymerase 316N mutant assessed as dissociation half life at 10 uM by LC-MS/MS analysis; conditions: Hepatitis C virus subtype 1b
Sequence of RNA-directed RNA polymerase (Hepacivirus hominis), O39930 [C316N] (O39930 entry or part of it C316N): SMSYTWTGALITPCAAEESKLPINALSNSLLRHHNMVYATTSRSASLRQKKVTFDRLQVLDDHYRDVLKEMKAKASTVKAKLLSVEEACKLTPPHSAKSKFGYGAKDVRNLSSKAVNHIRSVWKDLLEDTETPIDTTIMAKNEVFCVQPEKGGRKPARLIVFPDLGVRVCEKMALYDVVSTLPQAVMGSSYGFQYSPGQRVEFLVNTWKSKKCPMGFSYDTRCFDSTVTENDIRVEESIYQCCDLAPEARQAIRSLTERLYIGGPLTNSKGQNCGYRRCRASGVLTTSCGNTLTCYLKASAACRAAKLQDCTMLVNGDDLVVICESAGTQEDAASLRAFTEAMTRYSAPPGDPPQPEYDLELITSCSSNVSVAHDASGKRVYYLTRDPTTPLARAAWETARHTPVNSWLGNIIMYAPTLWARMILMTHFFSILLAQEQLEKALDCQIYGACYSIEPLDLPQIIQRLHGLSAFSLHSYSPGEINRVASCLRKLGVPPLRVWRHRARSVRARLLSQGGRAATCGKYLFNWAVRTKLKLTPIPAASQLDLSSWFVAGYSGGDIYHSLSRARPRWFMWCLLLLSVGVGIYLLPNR
In short: (§2)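 NS5B∆21 GT1b 316N (10 uM) saturated with 12uM inhibitor to pre-form the complex, then diluted 20-fold into 10 uM of the competing Palm II inhibitor to block rebinding. Bound compound was separated from free by rapid size-exclusion filtration over time, and both inhibitors were quantified by LC-MS. Off-rates were fitted to a single or two-phase exponential to give t1/2.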

[14] = biological target: RNA-directed RNA polymerase (Hepacivirus hominis, UniProt O39930, C316N); assay: Inhibition of Hepatitis C virus genotype 1b NS5B Cdelta21 RNA dependent RNA polymerase 316N mutant using biotinylated polyC:oligoG/[alpha-P33]-GTP as template/substrate preincubated for 15 mins followed by template/substrate addition by scintillation proximity assay; set-up: species or system Hepatitis C virus subtype 1b
Sequence of RNA-directed RNA polymerase (O39930 entry or part of it C316N): as above
In short: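 Isolated NS5B at 30 nM was preincubated with inhibitor for 15 min before reaction start. The IC50 was determined from the polymerase assay.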

[15] = test system: Hepatitis C virus (isolate BK); assay: Inhibition of C-terminal 6xHis-tagged Hepatitis C virus genotype 1b BK NS5B Cdelta21 RNA dependent RNA polymerase L47Q/F101Y/[…] mutant expressed in Escherichia coli BL21(DE3) using radiolabelled CTP/5'-A(8)CG-3' as substrate/template assessed as inhibition of pCpG dimer formation at 0.016 to 10 uM
[16] = test system: RNA-directed RNA polymerase (Hepacivirus hominis), O39930 [C316N]; assay: Binding affinity to Hepatitis C virus genotype 1b NS5B Cdelta21 RNA dependent RNA polymerase 316N mutant assessed as dissociation half life at 0.6 uM by LC-MS/MS analysis; conditions: Hepatitis C virus subtype 1b; in short: as §2

Row | Structure (SMILES) | clearance [1] | IC50 [2] | EC50 [3] | EC50 [4] | EC50 [5] | Stability [6] | Activity [7] | EC50 [8] | bioavailability [9] | EC50 [10] | EC50 [11] | EC50 [12] | T1/2 [13] | IC50 [14] | inhibition [15] | T1/2 [16]
1 | CNC(=O)c1c(-c2ccc(F)cc2)oc2cc(N(CCOCB(O)O)S(C)(=O)=O)c(C3CC3)cc12 | 25 mL/min/kg | 40 nM | 3.9 nM | 3.2 nM | 6.7 nM | – | – | – | – | – | – | – | – | – | – | –
2 | CNC(=O)c1c(-c2ccc(F)cc2)oc2cc(N(Cc3cccc(B(O)O)c3)S(C)(=O)=O)c(C3CC3)cc12 | – | 30 nM | 120 nM | 6.9 nM | 8.8 nM | – | – | – | – | – | – | – | – | – | – | –
3 | CNC(=O)c1c(-c2ccc(F)cc2)oc2cc(N(Cc3ccc(S(=O)(=O)O)cc3)S(C)(=O)=O)c(C3CC3)cc12 | – | 16 nM | > 5000 nM | 1800 nM | > 5000 nM | – | – | – | – | – | – | – | – | – | – | –
4 | CNC(=O)c1c(-c2ccc(F)cc2)oc2cc(N(CC3CCB(O)O3)S(C)(=O)=O)c(C3CC3)cc12 (racemic) | – | 100 nM | 52 nM | 6.5 nM | 8.8 nM | Stable | Non-toxic | – | – | – | – | – | – | – | – | –
5 | CNC(=O)c1c(-c2ccc(F)cc2)oc2cc(N(CC3COB(O)C3)S(C)(=O)=O)c(C3CC3)cc12 (racemic) | – | 50 nM | 7.6 nM | 2.8 nM | 2.9 nM | Stable | Non-toxic | – | – | – | – | – | – | – | – | –
6 | CNC(=O)c1c(-c2ccc(F)cc2)oc2cc(N(CC3=CB(O)OC3)S(C)(=O)=O)c(C3CC3)cc12 | – | 50 nM | 13 nM | 1.9 nM | 9.6 nM | Stable | Non-toxic | – | – | – | – | – | – | – | – | –
7 | CNC(=O)c1c(-c2ccc(F)cc2)oc2cc(N(Cc3ccc4c(c3)COB4O)S(C)(=O)=O)c(C3CC3)cc12 | – | 40 nM | 16 nM | 2.7 nM | 9.5 nM | – | – | – | – | – | – | – | – | – | – | –
8 | CNC(=O)c1c(-c2ccc(F)cc2)oc2cc(N(CCC3OB(O)c4ccccc43)S(C)(=O)=O)c(C3CC3)cc12 (racemic) | – | 32 nM | 12 nM | 3.5 nM | 7.4 nM | – | – | 790 nM | – | – | – | – | – | – | – | –
9 | CNC(=O)c1c(-c2ccc(F)cc2)oc2cc(N(Cc3cccc4c3COB4O)S(C)(=O)=O)c(C3CC3)cc12 | – | 32 nM | 110 nM | 4.9 nM | 17 nM | – | – | – | – | – | – | – | – | – | – | –
10 | CNC(=O)c1c(-c2ccc(F)cc2)oc2cc(N(CCC3COB(O)C3)S(C)(=O)=O)c(C3CC3)cc12 (racemic) | – | 50 nM | 5.6 nM | 3.1 nM | 6.1 nM | Stable | Non-toxic | – | – | – | – | – | – | – | – | –
11 | CNC(=O)c1c(-c2ccc(F)cc2)oc2cc(N(Cc3ccc(P(=O)(O)O)cc3)S(C)(=O)=O)c(C3CC3)cc12 | – | 20 nM | > 5000 nM | 760 nM | 2200 nM | – | – | – | – | – | – | – | – | – | – | –
12 | CNC(=O)c1c(-c2ccc(F)cc2)oc2cc(N(Cc3ccc4c(c3)B(O)OC4)S(C)(=O)=O)c(C3CC3)cc12 | – | 32 nM | 64 nM | 4.9 nM | 7.4 nM | – | – | – | – | – | – | – | – | – | – | –
13 | CNC(=O)c1c(-c2ccc(F)cc2)oc2cc(N(CC3CCOB(O)C3)S(C)(=O)=O)c(C3CC3)cc12 (racemic) | – | 80 nM | 38 nM | 3.7 nM | 9.1 nM | Stable | Non-toxic | – | – | – | – | – | – | – | – | –
14 | CNC(=O)c1c(-c2ccc(F)cc2)oc2cc(N(CC3CCB(O)OC3)S(C)(=O)=O)c(C3CC3)cc12 (racemic) | – | 63 nM | 56 nM | 6.4 nM | 9.7 nM | Stable | Non-toxic | – | – | – | – | – | – | – | – | –
15 | CNC(=O)c1c(-c2ccc(F)cc2)oc2cc(N(Cc3ccc4c(c3)CCOB4O)S(C)(=O)=O)c(C3CC3)cc12 | – | 40 nM | 9 nM | 4.2 nM | 7 nM | – | – | 350 nM | – | – | – | – | – | – | – | –
16 | CNC(=O)c1c(-c2ccc(F)cc2)oc2cc(N(Cc3ccc(B(O)O)cc3)S(C)(=O)=O)c(C3CC3)cc12 | 36 mL/min/kg | 32 nM | 13 nM | 2.6 nM | 2.7 nM | – | – | 120 nM | < 3% | – | – | – | – | – | – | –
17 | CNC(=O)c1c(-c2ccc(F)cc2)oc2cc(N(Cc3ccc(B(O)O)c(C)c3)S(C)(=O)=O)c(C3CC3)cc12 | – | 80 nM | 5.4 nM | 2.2 nM | 4.8 nM | – | – | – | – | – | – | – | – | – | – | –
18 | CNC(=O)c1c(-c2ccc(F)cc2)oc2cc(N(Cc3ccc(C(=O)O)cc3)S(C)(=O)=O)c(C3CC3)cc12 | – | 25 nM | 3200 nM | 150 nM | 290 nM | – | – | – | – | – | – | – | – | – | – | –
19 | CNC(=O)c1c(-c2ccc(F)cc2)oc2cc(N(Cc3ccc(B(O)O)c(OC)c3)S(C)(=O)=O)c(C3CC3)cc12 | – | 100 nM | 50 nM | 3.6 nM | 12 nM | – | – | – | – | – | – | – | – | – | – | –
20 | CNC(=O)c1c(-c2ccc(F)cc2)oc2cc(N(C[C@@H]3COB(O)C3)S(C)(=O)=O)c(C3CC3)cc12 | 6.6 mL/min/kg | 63 nM | 13 nM | 4.6 nM | 7.6 nM | – | – | 830 nM | – | 6.5 nM | 37 nM | 11 nM | – | – | – | –
21 | CNC(=O)c1c(-c2ccc(F)cc2)oc2cc(N(Cc3cc(F)c4c(c3)COB4O)S(C)(=O)=O)c(C3CC3)cc12 | – | 32 nM | 12 nM | 3.2 nM | 5.8 nM | – | – | 190 nM | – | 84 nM | 110 nM | 16 nM | – | – | – | –
22 | CNC(=O)c1c(-c2ccc(F)cc2)oc2cc(N(CCO)S(C)(=O)=O)c(C3CC3)cc12 [NESBUVIR] | – | 40 nM | 100 nM | 18 nM | 27 nM | – | – | 1900 nM | – | 1300 nM | 2500 nM | 420 nM | 1.7 h | 160 nM | – | –
23 | CNC(=O)c1c(-c2ccc(F)cc2)oc2cc(N(C[C@H]3COB(O)C3)S(C)(=O)=O)c(C3CC3)cc12 | 32 mL/min/kg | 50 nM | 11 nM | 2.9 nM | 5.3 nM | Stable | Non-toxic | – | – | – | – | – | – | – | – | –
24 | CNC(=O)c1c(-c2ccc(F)cc2)oc2cc(N(Cc3ccccc3)S(C)(=O)=O)c(C3CC3)cc12 | – | 50 nM | 440 nM | 18 nM | 58 nM | – | – | – | – | – | – | – | – | – | – | –
25 | CNC(=O)c1c(-c2ccc(F)cc2)oc2cc(N(Cc3ccc(B(O)O)c(F)c3)S(C)(=O)=O)c(C3CC3)cc12 | – | 50 nM | 1.9 nM | 1.7 nM | 3 nM | – | – | 3.2 nM | – | 4.2 nM | 3.8 nM | 1.4 nM | – | 130 nM | Active | 4.3 h
26 | CCOP(=O)(OCC)c1ccc(CN(c2cc3oc(-c4ccc(F)cc4)c(C(=O)NC)c3cc2C2CC2)S(C)(=O)=O)cc1 | – | 100 nM | 480 nM | 20 nM | 36 nM | – | – | – | – | – | – | – | – | – | – | –
